Screens as filed in PubChem.
hERG rescue – compounds protecting human hERG from proarrhythmic drug block; actives 0.51% (n = 310,000); activation (rescue from dofetilide block), less the hit threshold, % at 10 µM; CHO-hERG, FluxOR thallium flux, dofetilide IC70 present; Q12809;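 active = activation above the mean of controls blocked by dofetilide plus 5 SD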;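 note: thallium influx through hERG after potassium depolarization seen as dye fluorescence rise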
KCNK9 block – inhibitors of human KCNK9 two-pore domain potassium channel. Q9NPC2. HEK293 KCNK9, FluxOR thallium flux fluorescence; active compounds read low. B-score at 10 µM. actives 1.2% (n = 310,000);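 active = ratio B-score over 3 SD below the library mean, with starting fluorescence within 5 SD of its mean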;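 note: negative B-score means less thallium flux so channel inhibition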
KCNQ1 block – blocks the human KCNQ1 potassium channel; CHO-K1 KCNQ1, FluxOR thallium flux fluorescence; active compounds read high; B-score at 10 µM; actives 1.3% (n = 310,000); P51787;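 active = compounds whose thallium flux B-score, printed positive for inhibition, exceeds three library SD while starting fluorescence stays within three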;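 note: channel opened by potassium depolarization with thallium stimulus after 20 min compound exposure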
KCNQ1 act – potentiates or activates the human KCNQ1 potassium channel; AID 2648; CHO-K1 KCNQ1, thallium flux FluxOR fluorescence; active compounds read high; B-score at 10 µM; actives 0.35% (n = 310,000);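 active = fluorescence ratio B-score, a plate-corrected score, at least three library SD, with initial intensity B-score within 5 SD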
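Assay system: stable KCNQ1 CHO-K1 line; medium: assay buffer, equal DMSO in all wells; timing: 90 min dye loading and 20 min compound exposure, both at room temperature; technique: kinetic FluxOR thallium fluorescence, 10-s 1-Hz baseline, 110-s post-stimulus read; read-out basis: B score of baseline-normalized fluorescence ratio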
KCNK3 block – human KCNK3 channel inhibition, primary screen; B-score at 10 µM; CHO-KCNK3 thallium flux, FluxOR fluorescence; active compounds read low; actives 0.84% (n = 340,000);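 active = B-score under library mean minus 4 SD, starting fluorescence ratio at most library mean plus 5 SD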;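 note: more negative B-score means stronger inhibition of thallium flux through KCNK3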
Target sequence (O14649 whole entry, looked up): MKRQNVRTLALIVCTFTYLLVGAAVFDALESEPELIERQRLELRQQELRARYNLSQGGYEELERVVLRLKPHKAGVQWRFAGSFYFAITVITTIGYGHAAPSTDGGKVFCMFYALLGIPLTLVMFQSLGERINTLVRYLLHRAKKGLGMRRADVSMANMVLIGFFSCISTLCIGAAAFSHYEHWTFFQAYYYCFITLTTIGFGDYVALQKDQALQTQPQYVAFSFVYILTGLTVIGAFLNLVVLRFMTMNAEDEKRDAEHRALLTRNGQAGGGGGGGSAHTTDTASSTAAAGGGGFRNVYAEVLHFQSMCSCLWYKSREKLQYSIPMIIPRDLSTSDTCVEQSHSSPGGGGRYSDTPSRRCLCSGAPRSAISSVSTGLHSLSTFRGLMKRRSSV
Kir21 inh – inhibitors of mouse Kir2.1 inward-rectifier potassium channel. B-score at 10 µM. HEK293-Kir2.1, FluxOR thallium flux fluorescence; active compounds read low. AID 1672. P35561. actives 0.85% (n = 310,000);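 active = fluorescence ratio B-score at or below minus 3 SD of library scores, with starting-brightness B-score within 2 SD, cut at about -4.2 in these data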;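 note: channel flux triggered by added potassium and thallium sulfate stimulus; B-score of peak minus minimum fluorescence over baseline after thallium stimulus; more negative B-score means stronger Kir2.1 block with less thallium influx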
An asterisk follows results filed as active; i = inactive; nt = no result shown; ! = not active in a repeat. The list is not random: actives were taken first. Their share in the collection is about 3.7%.

SMILES	hERG rescue	KCNK9 block	KCNQ1 block	KCNQ1 act	KCNK3 block	Kir21 inh
O=C1C=C(c2ccccc2)OC(=O)C1C(=O)c1ccccc1 (centres undefined)	5.4*	i	i	i	i	0.17
CCN(CC(=O)NCc1ccc(F)cc1)C(=O)CN1CCN(c2ccc(OC)cc2)CC1	-7	i	i	i	i	0.5
O=C(/C(N=Nc1cccc([N+](=O)[O-])c1)=C(/O)c1ccc(Br)cc1)C(F)(F)F	-16	-9.2*	9*	i	nt	-0.89
CCOCCCNC(=O)C(NC(=O)Cc1cccs1)c1ccc(C)cc1 (centres undefined)	12*	i	i	i	i	0.23
CN(C)C1=NC[C@H](Cc2ccccc2)N1CC1CCCC1	nt	nt	nt	nt	i	nt
CCOc1cc(/C=C(\C#N)C(=O)Nc2cccc(C(=O)O)c2)cc(Br)c1OC(=O)c1ccc(OC)cc1	-8	i	i	i	i	-5.3*
O=C(NC(=S)Nc1ccc(Br)c(Cl)c1)C1CC1	-9	i	i	i	i	0.51
CCN1CCN(CCCOc2ccc(-c3ccccc3)cc2)CC1	-16	i	i	i	nt	-4.7*
Cc1ccccc1CSc1nnc(-c2ccco2)n1Cc1ccco1	-11	i	i	i	i	-8.2*
CCN(CC)S(=O)(=O)c1cc(NC(=O)CSCc2c(C)noc2C)ccc1C	nt	nt	nt	nt	-10*	nt
Cc1ccc(S(=O)(=O)N2CCC(=O)N(C(CO)Cc3ccccc3)CC2)cc1 (centres undefined)	-7	i	i	i	i	0.3
COc1ccc(N(C(=O)c2snc(C(N)=O)c2N)C(C(=O)NC2CCCCC2)c2ccc(C)o2)c(OC)c1 (centres undefined)	-9	i	6*	i	i	0.75
O=C(O)CCC(=O)NCc1c(Cl)cccc1Sc1ccc(Cl)cc1	-10	i	i	i	i	1.2
Cc1ccc(C(C)C)c(OCC(=O)OCc2c(C)noc2C)c1	-7	-7.4*	i	i	i	0.04
CC(C)Cn1c2c(c(O)c(C(=O)Nc3ccc(F)cc3)c1=O)CCCC2	-7	i	i	i	i	-0.89
O=C(Nc1ccc(Nc2ccccc2)cc1)c1ccc(Br)o1	-18	-7.7*	i	i	i	1
CN(C)c1cccc(C(=O)OCCCC(=O)c2ccc(F)cc2)c1	nt	nt	nt	nt	i	nt
COc1ccc(C(C[N+](=O)[O-])c2c(C)[nH]n(-c3ccccc3)c2=O)cc1 (centres undefined)	-17	i	7*	i	i	-8.7*
COc1cc(C2C(C#N)=C(N)N(Nc3ccccc3)C3=C2C(=O)CC(C)(C)C3)ccc1OCc1ccccc1 (centres undefined)	-10	-7.3*	i	i	i	-1.2
COc1ccc(CCNC(=O)CCc2ccc(OC)cc2)cc1	1	i	i	i	i	-2.2
O=C(NC(=S)NNC(=O)c1ccco1)c1ccc(Br)cc1	-9	i	6*	i	i	-0.08
CCCCCCCCCCCCCCCC[n+]1ccccc1	nt	nt	nt	nt	-11*!	nt
CCN(CC)c1ccc(NC(=O)CN(C)Cc2cccs2)cc1	-6	i	i	i	i	0.09
CCOC(=O)C1=NN(c2ccc(F)cc2)C2=NC(C)=C(C(=O)OC)C(c3cccs3)N12 (centres undefined)	-19	-6.9*	i	i	i	1.3
CCCCC(CC)C(=O)Nc1ccc(C)c(O)c1 (centres undefined)	-10	-7.5*	i	i	i	-2.8
SMILES	hERG rescue	KCNK9 block	KCNQ1 block	KCNQ1 act	KCNK3 block	Kir21 inh
Cc1ccc(C(=O)Nc2nc3ccccc3c(=O)s2)cc1	23*	i	i	35*	i	-2.4
Cc1ccc(S[C@@H](CCN2CC[C@H](C(C)(C)C)CCC2=O)c2ccccc2)cc1	-6	i	7*	i	i	-0.9
COc1ccc(-n2cc(CNCCc3ncc(C)[nH]3)c(-c3ccccc3Cl)n2)cc1	-16	i	i	i	i	-4.8*
O=S(=O)(c1ccc2c(c1)OCCO2)N1CCN(c2ncnc3sccc23)CC1	-14	i	6*	i	i	1.4
COc1cccc(C(=O)NNC(=O)C(=O)Nc2ccc(OC)cc2OC)c1	12*	i	i	19*	i	0.86
CC1CCCC(NC(=O)CN2C(=O)c3cccnc3Oc3ccc(Cl)cc32)C1C (centres undefined)	-10	i	i	i	i	0.76
CC(C)Oc1ccc(Cc2cnc(N)nc2N)cc1	-12	i	i	i	i	-0.71
C=CC1CN2CCC1CC2C(O)c1ccnc2ccc(OC)cc12 (centres undefined)	nt	nt	nt	nt	i	nt
Cc1onc(-c2ccccc2)c1C(=O)Nc1nc(-c2ccccc2)cs1	-5	i	6*	i	i	0.76
CN(Cc1nc2ccccc2c(=O)[nH]1)Cc1nc2ccsc2c(=O)[nH]1	-11	i	i	i	i	-0.03
CC(Sc1nnc(-c2cccnc2)n1N)C(=O)NCCC1=CCCCC1 (centres undefined)	nt	nt	nt	nt	i	nt
N#Cc1ccc(-c2nc3cc(Cl)ccc3c(=O)n2O)cc1	-3	i	i	i	i	-0.9
Cc1noc(C)c1C(=O)N1CCCC1	-6	i	i	i	i	0.67
Cc1[nH]c2ccccc2c1/C=N/NC(=S)NCc1ccccc1	-4	i	6*	i	i	1.6
COc1ccccc1CNC(=O)CN(C)Cc1ccc(SC)cc1	-13	i	i	i	i	-5.4*
COc1ccc(OC)c(S(=O)(=O)NCc2cn3c(C)csc3n2)c1	-8	i	i	i	i	0.56
O=S(=O)(NCc1csc(-c2ccccc2)n1)c1ccc(Cl)s1	-13	i	i	i	i	-4.6*
Cc1ccc(C(=O)Nc2nc(-c3ccccn3)cs2)o1	-7	i	i	i	i	-2.1
CCCS(=O)(=O)N1CCN(Cc2ccc3c(c2)c2ccccc2n3CC)CC1	-9	i	i	i	i	-5.9*
Cn1c(=O)cc(OCC(=O)NCc2cccs2)c2ccccc21	-3	i	i	i	i	0
COc1ccc(CCNC(=O)c2cc(=O)c3cc(C)ccc3o2)cc1OC	-5	i	i	i	i	1.4
Cc1ccc(OCC(=O)N2N=C(C(F)(F)F)CC2(O)C(C)(C)C)cc1C (centres undefined)	-6	i	7*	i	i	-4.2*
COc1ccc(-c2csc(NC(=O)c3ccc(S(=O)(=O)N4CCc5ccccc5C4)cc3)n2)cc1	-15	i	i	i	i	-0.27
CCCC(=O)Nc1cccc(NC(=O)c2ccc(C)c([N+](=O)[O-])c2)c1	-14	i	i	i	i	-4.8*
